# Reference: ChEMBL document CHEMBL1147453, “3,4-Dihydroquinazoline derivatives as novel selective T-type Ca2+ channel blockers” (Bioorg Med Chem Lett, 2004)
# What was measured:
# [1] = target: T1, Voltage-dependent T-type calcium channel subunit alpha-1G (Homo sapiens, UniProt O43497); assay: Concentration of the compounds required for inhibition of HEK293 cells (alpha1G T-type); type: functional, cell-based
# [2] = target: Voltage-dependent T-type calcium channel subunit alpha-1H (Homo sapiens) (UniProt O95180); assay: In vitro inhibitory effect on alpha-1H T-type [Ca2+] channels expressed in Xenopus oocytes at 100 uM; type: functional, cell-based; settings: Oocyte
# Procedure, shortened: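 Preliminary screen at 100 µM on α1H T-type Ca2+ channels expressed in Xenopus oocytes, recorded by two-electrode voltage clamp. Output is percent inhibition of current.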
# [3] = target: T1, Voltage-dependent T-type calcium channel subunit alpha-1G; assay: In vitro inhibition of alpha-1G T-type [Ca2+] channels expressed in HEK293 cells at 10 uM; type: functional, cell-based
# Procedure, shortened: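 Whole-cell patch clamp on HEK293 cells expressing α1G T-type Ca2+ channels, test compound at 10 µM. Percent inhibition of T-type current reported as mean ± SEM from repeated runs (n ≥ 3).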
# [4] = target: Voltage-dependent N-type calcium channel subunit alpha-1B (Homo sapiens) (UniProt Q00975); assay: Inhibition of HVA N-type [Ca2+] channels of major pelvic ganglion (MPG) neurons at 10 uM; type: functional
# Procedure, shortened: (§1)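 Major pelvic ganglion (MPG) neurons, compound at 10 µM. Percent inhibition measured for both LVA (T-type) and HVA (N-type) Ca2+ currents, as part of an ion-channel selectivity screen that also covered Na+ channels.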
# [5] = Inhibition of LVA T-type [Ca2+] channels of major pelvic ganglion (MPG) neurons at 10 uM; type: functional; procedure, shortened: as §1
# [6] = target: T1, Voltage-dependent T-type calcium channel subunit alpha-1G; assay: In vitro inhibition of alpha-1G T-type [Ca2+] channels expressed in HEK293 cells; type: functional, cell-based
# Procedure, shortened: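 α1G T-type Ca2+ currents recorded in HEK293 cells by whole-cell patch clamp. IC50 is the molar concentration giving 50% inhibition of α1G current, obtained by fitting raw data to dose–response curves.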
# Sequence of Voltage-dependent T-type calcium channel subunit alpha-1H (Homo sapiens) (O95180 whole entry): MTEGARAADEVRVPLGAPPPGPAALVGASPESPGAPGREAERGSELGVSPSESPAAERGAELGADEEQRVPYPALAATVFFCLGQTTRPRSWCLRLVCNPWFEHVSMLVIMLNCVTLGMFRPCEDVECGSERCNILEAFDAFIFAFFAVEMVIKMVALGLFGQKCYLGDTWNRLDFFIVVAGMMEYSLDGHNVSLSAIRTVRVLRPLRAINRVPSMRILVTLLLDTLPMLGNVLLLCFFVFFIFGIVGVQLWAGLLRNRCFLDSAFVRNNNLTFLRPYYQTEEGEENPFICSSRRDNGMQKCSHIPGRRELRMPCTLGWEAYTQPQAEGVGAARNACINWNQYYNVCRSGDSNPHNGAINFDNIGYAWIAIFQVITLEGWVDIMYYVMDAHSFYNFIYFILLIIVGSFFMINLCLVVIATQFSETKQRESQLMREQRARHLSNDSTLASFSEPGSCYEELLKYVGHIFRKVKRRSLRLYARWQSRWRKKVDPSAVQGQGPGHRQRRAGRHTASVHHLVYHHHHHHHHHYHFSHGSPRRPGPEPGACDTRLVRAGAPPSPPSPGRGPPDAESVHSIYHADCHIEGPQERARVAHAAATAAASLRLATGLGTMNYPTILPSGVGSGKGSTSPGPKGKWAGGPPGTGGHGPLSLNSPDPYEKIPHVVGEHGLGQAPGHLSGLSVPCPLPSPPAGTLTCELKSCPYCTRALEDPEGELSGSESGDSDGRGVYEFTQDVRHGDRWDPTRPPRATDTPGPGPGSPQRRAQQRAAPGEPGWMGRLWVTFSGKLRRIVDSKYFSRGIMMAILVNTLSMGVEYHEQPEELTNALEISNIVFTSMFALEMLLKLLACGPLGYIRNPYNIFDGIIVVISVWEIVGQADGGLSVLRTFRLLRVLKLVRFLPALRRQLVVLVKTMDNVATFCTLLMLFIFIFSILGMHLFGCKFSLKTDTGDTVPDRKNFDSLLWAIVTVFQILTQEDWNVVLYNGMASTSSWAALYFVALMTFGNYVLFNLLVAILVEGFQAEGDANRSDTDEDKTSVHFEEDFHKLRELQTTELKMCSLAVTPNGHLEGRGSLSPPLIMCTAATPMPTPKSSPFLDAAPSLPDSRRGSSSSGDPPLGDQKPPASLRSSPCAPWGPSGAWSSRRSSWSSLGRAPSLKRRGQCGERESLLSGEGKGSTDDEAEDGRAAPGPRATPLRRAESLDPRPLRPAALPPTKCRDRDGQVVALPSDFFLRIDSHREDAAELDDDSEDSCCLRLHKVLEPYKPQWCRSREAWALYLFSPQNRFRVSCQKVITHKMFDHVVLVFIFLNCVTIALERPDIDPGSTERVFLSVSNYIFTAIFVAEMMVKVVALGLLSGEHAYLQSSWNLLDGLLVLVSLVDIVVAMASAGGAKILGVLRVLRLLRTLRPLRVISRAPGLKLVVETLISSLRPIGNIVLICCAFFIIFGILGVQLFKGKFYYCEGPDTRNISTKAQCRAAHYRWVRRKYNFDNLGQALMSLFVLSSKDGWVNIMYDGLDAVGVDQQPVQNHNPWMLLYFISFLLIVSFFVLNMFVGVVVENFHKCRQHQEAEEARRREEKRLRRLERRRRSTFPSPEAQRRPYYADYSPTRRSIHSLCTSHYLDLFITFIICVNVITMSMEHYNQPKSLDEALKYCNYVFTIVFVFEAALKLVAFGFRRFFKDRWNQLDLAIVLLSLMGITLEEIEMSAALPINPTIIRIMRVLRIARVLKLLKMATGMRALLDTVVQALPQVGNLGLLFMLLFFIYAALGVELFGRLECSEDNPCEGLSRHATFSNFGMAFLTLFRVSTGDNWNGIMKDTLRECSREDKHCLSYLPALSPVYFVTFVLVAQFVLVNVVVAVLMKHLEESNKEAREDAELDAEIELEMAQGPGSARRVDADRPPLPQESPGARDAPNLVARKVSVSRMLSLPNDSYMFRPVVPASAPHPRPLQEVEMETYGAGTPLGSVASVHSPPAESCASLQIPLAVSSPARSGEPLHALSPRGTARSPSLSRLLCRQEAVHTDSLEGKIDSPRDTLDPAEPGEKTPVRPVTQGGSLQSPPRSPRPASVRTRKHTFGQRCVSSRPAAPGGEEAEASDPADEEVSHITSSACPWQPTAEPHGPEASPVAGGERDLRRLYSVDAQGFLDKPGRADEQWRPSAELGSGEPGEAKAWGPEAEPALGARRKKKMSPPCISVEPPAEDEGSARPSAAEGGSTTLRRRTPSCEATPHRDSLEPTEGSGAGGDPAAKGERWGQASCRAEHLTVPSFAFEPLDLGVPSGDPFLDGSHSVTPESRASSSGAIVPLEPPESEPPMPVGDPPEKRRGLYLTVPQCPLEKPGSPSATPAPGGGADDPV
# T1 sequence (O43497 whole entry): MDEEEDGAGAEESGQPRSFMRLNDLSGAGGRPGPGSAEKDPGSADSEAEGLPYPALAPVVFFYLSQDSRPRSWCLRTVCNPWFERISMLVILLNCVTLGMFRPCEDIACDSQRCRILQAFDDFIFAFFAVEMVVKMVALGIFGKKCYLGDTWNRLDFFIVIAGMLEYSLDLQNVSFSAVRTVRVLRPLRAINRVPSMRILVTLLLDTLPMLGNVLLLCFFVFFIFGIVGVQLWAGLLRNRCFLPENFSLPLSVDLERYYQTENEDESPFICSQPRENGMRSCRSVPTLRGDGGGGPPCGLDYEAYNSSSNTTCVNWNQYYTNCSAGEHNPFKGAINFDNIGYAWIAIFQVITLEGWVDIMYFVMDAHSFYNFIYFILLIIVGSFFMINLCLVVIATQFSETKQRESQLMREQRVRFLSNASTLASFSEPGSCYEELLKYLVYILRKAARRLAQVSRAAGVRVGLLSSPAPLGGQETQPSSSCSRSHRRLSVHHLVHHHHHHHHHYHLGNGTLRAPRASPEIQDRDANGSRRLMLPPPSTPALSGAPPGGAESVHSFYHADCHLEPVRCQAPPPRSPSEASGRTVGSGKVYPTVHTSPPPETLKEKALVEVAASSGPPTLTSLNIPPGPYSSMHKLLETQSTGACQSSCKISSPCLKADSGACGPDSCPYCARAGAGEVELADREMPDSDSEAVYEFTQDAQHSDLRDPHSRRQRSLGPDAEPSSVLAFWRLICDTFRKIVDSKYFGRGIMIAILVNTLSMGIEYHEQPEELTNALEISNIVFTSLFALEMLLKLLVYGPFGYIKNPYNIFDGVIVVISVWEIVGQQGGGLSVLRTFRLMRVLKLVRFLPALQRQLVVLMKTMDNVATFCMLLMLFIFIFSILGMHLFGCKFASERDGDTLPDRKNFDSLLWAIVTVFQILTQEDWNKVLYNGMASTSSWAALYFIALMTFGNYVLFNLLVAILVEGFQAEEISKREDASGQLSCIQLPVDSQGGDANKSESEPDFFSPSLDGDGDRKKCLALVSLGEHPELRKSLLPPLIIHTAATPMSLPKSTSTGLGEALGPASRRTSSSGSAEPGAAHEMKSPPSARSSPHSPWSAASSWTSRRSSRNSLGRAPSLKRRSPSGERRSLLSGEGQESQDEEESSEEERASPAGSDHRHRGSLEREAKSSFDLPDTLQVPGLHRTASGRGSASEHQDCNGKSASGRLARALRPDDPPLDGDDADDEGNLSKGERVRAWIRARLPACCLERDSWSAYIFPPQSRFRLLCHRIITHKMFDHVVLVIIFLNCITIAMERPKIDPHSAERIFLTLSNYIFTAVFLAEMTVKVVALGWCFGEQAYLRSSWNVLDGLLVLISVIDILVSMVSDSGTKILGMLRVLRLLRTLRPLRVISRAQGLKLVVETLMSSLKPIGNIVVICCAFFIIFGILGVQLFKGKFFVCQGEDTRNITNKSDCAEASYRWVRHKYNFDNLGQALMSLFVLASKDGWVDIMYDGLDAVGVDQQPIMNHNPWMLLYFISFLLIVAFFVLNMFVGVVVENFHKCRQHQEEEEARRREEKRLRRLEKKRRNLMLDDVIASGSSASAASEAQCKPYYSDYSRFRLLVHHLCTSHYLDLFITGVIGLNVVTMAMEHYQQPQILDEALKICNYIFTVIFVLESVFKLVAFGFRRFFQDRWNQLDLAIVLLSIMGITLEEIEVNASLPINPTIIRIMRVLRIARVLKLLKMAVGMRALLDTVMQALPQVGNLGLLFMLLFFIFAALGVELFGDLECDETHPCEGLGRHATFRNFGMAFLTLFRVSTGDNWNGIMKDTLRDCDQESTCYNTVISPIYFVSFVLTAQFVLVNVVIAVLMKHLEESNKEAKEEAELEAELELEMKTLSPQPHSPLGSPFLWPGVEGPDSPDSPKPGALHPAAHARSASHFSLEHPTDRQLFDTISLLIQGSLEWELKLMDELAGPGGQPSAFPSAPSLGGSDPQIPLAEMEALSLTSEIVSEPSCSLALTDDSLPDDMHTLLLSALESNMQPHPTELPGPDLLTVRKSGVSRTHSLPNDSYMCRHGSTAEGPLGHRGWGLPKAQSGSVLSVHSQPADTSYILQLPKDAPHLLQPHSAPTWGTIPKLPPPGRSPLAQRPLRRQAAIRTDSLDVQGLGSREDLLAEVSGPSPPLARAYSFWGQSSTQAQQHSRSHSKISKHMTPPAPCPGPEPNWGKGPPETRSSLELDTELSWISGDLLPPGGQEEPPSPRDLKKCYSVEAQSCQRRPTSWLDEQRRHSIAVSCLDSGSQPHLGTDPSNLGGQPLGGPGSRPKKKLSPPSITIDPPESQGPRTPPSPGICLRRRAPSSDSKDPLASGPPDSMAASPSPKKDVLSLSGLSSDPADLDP
IC50 [1] [µM],inhibition [2] [%],inhibition [3] [%],Compound,further results
21.6,63.8,40.5,O=C(CC1c2ccccc2N=C(N2CCOCC2)N1c1ccccc1)NCc1ccccc1 (stereo unspecified),–
–,14,–,COC(=O)CC1c2ccccc2N=C(N2CCOCC2)N1c1ccccc1 (stereo unspecified),–
–,9,–,O=C(O)CC1c2ccccc2N=C(N2CCOCC2)N1c1ccccc1 (stereo unspecified),–
–,32.7,–,CN1CCN(C2=Nc3ccccc3C(CC(=O)OCc3ccccc3)N2c2ccccc2)CC1 (stereo unspecified),–
35.8,70.3,29,CN1CCN(C2=Nc3ccccc3C(CC(=O)NCc3ccccc3)N2c2ccccc2)CC1 (stereo unspecified),–
14.4,66.8,43.5,Nc1ccc(CNC(=O)CC2c3ccccc3N=C(N3CCCCC3)N2c2ccccc2)cc1 (stereo unspecified),inhibition [4]: 18.4%; inhibition at 10 µM [5]: 4.7%
27.7,11.5,18.3,COC(=O)CC1c2ccccc2N=C(N2CCCCC2)N1c1ccccc1 (stereo unspecified),–
–,15,–,COC(=O)CC1c2ccccc2N=C(N2CCN(C)CC2)N1c1ccccc1 (stereo unspecified),–
–,8,–,O=C(O)CC1c2ccccc2N=C(N2CCCCC2)N1c1ccccc1 (stereo unspecified),–
0.2,80.5,89,O=C(CC1c2ccccc2N=C(N2CCCCC2)N1c1ccccc1)NCc1ccc(NS(=O)(=O)c2ccc(F)cc2)cc1 (stereo unspecified),inhibition [4]: 50.8%; inhibition at 10 µM [5]: 49.6%
10.7,51.5,–,COC(=O)CC1c2ccccc2N=C(c2ccccc2)N1c1ccccc1 (stereo unspecified),inhibition [6]: 50%
–,7.2,–,O=C(O)CC1c2ccccc2N=C(c2ccccc2)N1c1ccccc1 (stereo unspecified),–
–,15,–,CN1CCN(C2=Nc3ccccc3C(CC(=O)O)N2c2ccccc2)CC1 (stereo unspecified),–
–,86,95.9,COCC(=O)O[C@]1(CCN(C)CCCc2nc3ccccc3[nH]2)CCc2cc(F)ccc2[C@@H]1C(C)C,–
–,27,–,COC(=O)CC1c2ccccc2N=C(N2CCCCC2)N1C1CCCCC1 (stereo unspecified),–
–,12.2,–,COC(=O)CC1c2ccccc2N=C(N2CCOCC2)N1C1CCCCC1 (stereo unspecified),–
–,14.8,–,O=C(CC1c2ccccc2N=C(c2ccccc2)N1c1ccccc1)NCc1ccccc1 (stereo unspecified),–
2.5,91.9,92.3,O=C(CC1c2ccccc2N=C(N2CCCCC2)N1c1ccccc1)NCc1ccc([N+](=O)[O-])cc1 (stereo unspecified),inhibition [4]: 32.2%; inhibition at 10 µM [5]: 37.7%
–,20.9,–,O=C(CC1c2ccccc2N=C(N2CCOCC2)N1c1ccccc1)OCc1ccccc1 (stereo unspecified),–
0.9,77,90.1,O=C(CC1c2ccccc2N=C(N2CCCCC2)N1c1ccccc1)NCc1ccccc1 (stereo unspecified),inhibition [4]: 12%; inhibition at 10 µM [5]: 76%
–,14.2,–,O=C(CC1c2ccccc2N=C(c2ccccc2)N1c1ccccc1)OCc1ccccc1 (stereo unspecified),–
–,8,–,COC(=O)CC1c2ccccc2N=C(N2CCCCC2)N1C(C)C (stereo unspecified),–
–,0,–,COC(=O)CC1c2ccccc2N=C(N2CCOCC2)N1C(C)C (stereo unspecified),–
–,0,–,COC(=O)CC1c2ccccc2N=C(N2CCN(C)CC2)N1C(C)C (stereo unspecified),–
–,15.6,–,O=C(CC1c2ccccc2N=C(N2CCCCC2)N1c1ccccc1)OCc1ccccc1 (stereo unspecified),–
0.25,84.7,89.9,Cc1ccc(S(=O)(=O)Nc2ccc(CNC(=O)CC3c4ccccc4N=C(N4CCCCC4)N3c3ccccc3)cc2)cc1 (stereo unspecified),inhibition [4]: 38.7%; inhibition at 10 µM [5]: 29%

Compound,IC50 [1] [µM],inhibition [2] [%],inhibition [3] [%],further results
COC(=O)CC1c2ccccc2N=C(N2CCN(C)CC2)N1C1CCCCC1 (stereo unspecified),–,3,–,–
